IC50 and logP data for 15 compounds are collected here from ChEMBL document CHEMBL3271955, “Design, synthesis, and correlation analysis of 7-substituted 4-hydroxyquinoline-3-carboxylic acids as inhibitors of cellular respiration” (J Med Chem, 1977).

The test system of one data set is Ehrlich. The data set is described as follows: Inhibition of respiration in mouse Ehrlich ascites cells after 30 mins incubation at 37 degC by whole cell model. It is filed as functional, cell-based. The settings on record: 0.5 h, read-out: I50. The gist of the method: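 Ehrlich ascites cells passaged weekly in Swiss white mice; fluid from 7-10 day tumors, saline-washed, held on ice at ~0.30 g/mL. Cells incubated in glucose-free phosphate Ringer with DMSO vehicle or DMSO plus inhibitor, 30 min at 37 °C. O2 uptake read by oxygen electrode. At least four concentrations in triplicate; I50 by least squares of % inhibition vs concentration.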

Data set [1] has as its target T1, Malate dehydrogenase, mitochondrial (Homo sapiens, UniProt P40926).
T1 sequence (P40926 whole entry): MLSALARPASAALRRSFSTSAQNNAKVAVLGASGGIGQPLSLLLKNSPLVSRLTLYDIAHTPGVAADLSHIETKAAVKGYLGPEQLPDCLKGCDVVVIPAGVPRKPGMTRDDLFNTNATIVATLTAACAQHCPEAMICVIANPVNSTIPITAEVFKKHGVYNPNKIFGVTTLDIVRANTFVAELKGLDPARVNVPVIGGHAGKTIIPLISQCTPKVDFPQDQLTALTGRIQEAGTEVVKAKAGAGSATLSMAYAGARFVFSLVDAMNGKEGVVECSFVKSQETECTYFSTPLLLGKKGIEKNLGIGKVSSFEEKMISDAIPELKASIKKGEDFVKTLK
The experiment in a line: Inhibition of malate dehydrogenase (unknown origin) by spectrophotometry. Particulars: read-out: I50. The gist of the method:
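Malate dehydrogenase of unstated source diluted in pH 7.4 Tris to give 0.01-0.02 OD/min at 340 nm. Cuvette holds L-malate (2 mM stock), NAD+ (0.80 mM stock) and 0.05 M Tris pH 8.4, with inhibitor in Me2SO, at 25 °C. Reaction started with enzyme; NADH formation read at 340 nm. Four inhibitor levels in triplicate; I50 from least-squares dose-response line.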

A short description of data set [2]: Lipophilicity, log P of the compound. Type of data set: physicochemical. The settings on record: octanol/water.

On to `O=C(O)c1cnc2cc(S(=O)(=O)O)ccc2c1O`, for which the figures for the IC50 (in the data set with Ehrlich; in data set [1]) were 1300 µM and 2140 µM, respectively.
For `O=C(O)c1cnc2cc(O)ccc2c1O` the same measures were 910 µM and 490 µM.
For `CN(C)c1ccc2c(O)c(C(=O)O)cnc2c1` the same measures were 470 µM and 480 µM.
Regarding `O=C(O)c1ccc2c(O)c(C(=O)O)cnc2c1`, the results for the IC50 (with Ehrlich; in data set [1]) were 5770 µM and 1070 µM, respectively.
For the compound `O=C(O)c1cnc2cc([N+](=O)[O-])ccc2c1O`, the IC50 in the data set on Ehrlich stood at 580 µM; in data set [1] it was 1890 µM.
With `NS(=O)(=O)c1ccc2c(O)c(C(=O)O)cnc2c1`, the IC50 in the data set with Ehrlich amounted to 3400 µM; in data set [1], 950 µM.
For `CC(=O)c1ccc2c(O)c(C(=O)O)cnc2c1` the same measures were 790 µM and 910 µM.
Consider `O=C(O)c1cnc2cc(OCc3ccc(Cl)c(Cl)c3)ccc2c1O`, for which the IC50 turned out to be 15 µM with Ehrlich and 5 µM in data set [1].
`O=C(O)c1cnc2cc(OCc3ccccc3)ccc2c1O`: the IC50 in the data set on Ehrlich stood at 38 µM; in data set [1], 32 µM.
Turning to `O=C(O)c1cnc2ccccc2c1O`, in the data set on Ehrlich, the IC50 was 1060 µM. Further, the logP in data set [2] stood at 0.23.
For the compound `NC(=O)c1ccc2c(O)c(C(=O)O)cnc2c1`, the IC50 in the data set with Ehrlich stood at 5820 µM; in data set [1] it was 740 µM.
In the case of `CS(=O)(=O)c1ccc2c(O)c(C(=O)O)cnc2c1`, the IC50 in the data set with Ehrlich is 1790 µM; in data set [1], 660 µM.
Consider `O=C(O)c1cnc2cc(Cl)ccc2c1O`, for which the IC50 in the data set with Ehrlich was 140 µM; in data set [1], 3620 µM.
The like results for `O=C(O)c1cnc2cc(F)ccc2c1O` were, in that order, 500 µM and 10600 µM.
For `COc1ccc2c(O)c(C(=O)O)cnc2c1`, in the data set on Ehrlich, the IC50 worked out at 520 µM.

By logP is commonly meant the decadic logarithm of the partition coefficient of the neutral form, usually between octanol and water. Read a high logP as higher lipophilicity.
